Data on 26 compounds can be found in ChEMBL document CHEMBL1144670, “Synthesis and pharmacology of 1-deoxy analogs of CP-47,497 and CP-55,940” (Bioorg Med Chem, 2008).

For assay [1], the target named is Cannabinoid receptor 1 (Rattus norvegicus, UniProt P20272). Put plainly: Displacement of [3H]CP-55940 from CB1 receptor in Sprague-Dawley rat brain membrane. It counts as cell membranes.
In assay [2] the target is T1, Cannabinoid receptor 2 (Homo sapiens, UniProt P34972). Put plainly: Displacement of [3H]CP-55940 from human cloned CB2 receptor. Background: Loss of bound radioactivity is the signal in a displacement assay; it reports binding, not function.
T1 sequence (P34972 whole entry): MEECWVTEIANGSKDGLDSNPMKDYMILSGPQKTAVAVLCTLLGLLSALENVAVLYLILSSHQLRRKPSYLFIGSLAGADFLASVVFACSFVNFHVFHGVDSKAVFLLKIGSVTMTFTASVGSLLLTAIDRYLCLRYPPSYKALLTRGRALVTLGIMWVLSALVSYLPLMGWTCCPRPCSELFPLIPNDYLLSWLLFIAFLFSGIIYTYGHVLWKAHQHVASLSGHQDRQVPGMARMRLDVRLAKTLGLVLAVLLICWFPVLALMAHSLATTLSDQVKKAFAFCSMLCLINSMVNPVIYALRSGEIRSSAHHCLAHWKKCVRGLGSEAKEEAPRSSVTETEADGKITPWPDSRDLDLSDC
A short description of assay [3]: Selectivity for human cloned CB2 receptor over Sprague Dawley rat brain membrane CB1 receptor.
The target of assay [4] is T1, Cannabinoid receptor 2. To be noted: CHO, 3 uM.
The target of assay [5] is T1, Cannabinoid receptor 2. Briefly: Agonist activity at human CB2 receptor expressed in CHO cells by [35S]GTP-gamma-S binding assay. It counts as functional, cell-based. The essentials:
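[35S]GTPγS binding on membranes of CHO cells stably expressing human CB2. 10 µg membrane protein was incubated 1.5 h at 30 °C in 50 mM Tris-HCl pH 7.4, 3 mM MgCl2, 0.2 mM EGTA, 100 mM NaCl, with 10 µM GDP, 0.1 nM [35S]GTPγS, 0.1% BSA and agonist over a concentration range. Nonspecific binding was set with 20 µM GTPγS. Filtration was followed by scintillation counting. EC50 came from nonlinear regression, 3-6 experiments in triplicate.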

In assay [6] the target is T1, Cannabinoid receptor 2. Briefly: Agonist activity at human CB2 receptor expressed in CHO cells by [35S]GTP-gamma-S binding assay relative to CP-55940. It counts as functional, cell-based. In a few lines:
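Same hCB2-CHO membrane [35S]GTPγS assay (10 µM GDP, 0.1 nM radioligand, 1.5 h, 30 °C). Net stimulation at each concentration was expressed as percent of that given by 3 µM CP-55,940, run as an internal standard in each experiment. Emax came from nonlinear regression of the concentration-effect curves, mean ± SEM of 3-6 experiments in triplicate.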
For orientation: Binding of GTPγS marks nucleotide exchange on a G protein.

Where only a bound is given, the exact number is not on record here.

Chain of Cannabinoid receptor 1 (P20272 whole entry): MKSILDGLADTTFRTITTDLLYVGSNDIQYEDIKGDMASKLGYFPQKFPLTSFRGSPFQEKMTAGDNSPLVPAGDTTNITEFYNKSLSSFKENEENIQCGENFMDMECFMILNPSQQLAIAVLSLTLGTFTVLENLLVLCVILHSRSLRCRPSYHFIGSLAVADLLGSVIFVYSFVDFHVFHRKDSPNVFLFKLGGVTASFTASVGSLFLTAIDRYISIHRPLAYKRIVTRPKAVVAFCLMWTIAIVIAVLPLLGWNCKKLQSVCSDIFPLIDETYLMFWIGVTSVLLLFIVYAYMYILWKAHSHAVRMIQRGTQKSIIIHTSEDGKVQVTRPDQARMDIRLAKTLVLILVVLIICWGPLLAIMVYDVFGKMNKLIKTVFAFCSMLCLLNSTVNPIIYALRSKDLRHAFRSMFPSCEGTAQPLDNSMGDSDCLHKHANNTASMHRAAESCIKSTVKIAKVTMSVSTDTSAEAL

In general, Ki refers to the equilibrium dissociation constant of an inhibitor or competing ligand from its target. As for `CCCCCCC(C)(C)c1ccc([C@H]2CCC[C@@H](O)C2)c(O)c1`, the affinity in assay [1], expressed as Ki, was 2.2 nM.
`CCCCCCCC(C)(C)c1ccc([C@@H]2CCC[C@@H](O)C2)cc1`: the Ki in assay [1] was 193 nM; in assay [2], 154 nM. Besides, in assay [3], the Ratio Ki was determined as 1.3.
As usually defined, the Emax is the maximal effect, on the per cent scale that the assay sets. Turning to `CCCCCCC(C)(C)c1ccc([C@@H]2C[C@H](O)CC[C@H]2CCCO)c(O)c1`, the Emax in assay [4] was found to be 85%.
With `CCC(C)(C)c1ccc([C@H]2CCC[C@@H](O)C2)cc1` (relative stereo), the Ki was greater than 10000 nM in assay [1] and 3970 nM in assay [2]. Besides, in assay [3], the Ratio Ki is greater than 2.5.
On to `CC(C)(C)c1ccc([C@H]2CCC[C@@H](O)C2)cc1` (relative stereo), for which the Ki in assay [1] and in assay [2] was greater than 10000 nM throughout.
On to `CCCCCCCCC(C)(C)c1ccc([C@@H]2C[C@H](O)CC[C@H]2CCCO)cc1` (relative stereo), for which the values for the Ki in assay [1] and in assay [2] were 566 nM and 421 nM, respectively. In assay [3], the Ratio Ki came to 1.3.
For `CCCCCCCC(C)(C)c1ccc([C@@H]2C[C@H](O)CC[C@H]2CCCO)cc1` (relative stereo), in that order: 266 nM, 173 nM and 1.5.
For `CCCC(C)(C)c1ccc([C@@H]2CCC[C@@H](O)C2)cc1` (relative stereo), in that order: 8630 nM, 1510 nM and 5.7.
Turning to `CCCCCCC(C)(C)c1ccc([C@@H]2CCC[C@@H](O)C2)cc1` (relative stereo), the results for the Ki in assay [1] and in assay [2] were 645 nM and 178 nM, respectively. In addition, the Ratio Ki in assay [3] worked out at 3.6.
For `CCCCCC(C)(C)c1ccc([C@@H]2C[C@H](O)CC[C@H]2CCCO)cc1` (relative stereo) the same measures were 308 nM, 221 nM and 1.4.
For `CCCC(C)(C)c1ccc([C@@H]2C[C@H](O)CC[C@H]2CCCO)cc1` (relative stereo), in that order: 3800 nM, 1780 nM and 2.1.
For `CCCCC(C)(C)c1ccc([C@@H]2CCC[C@@H](O)C2)cc1` (relative stereo) the same measures were 1730 nM, 546 nM and 3.2.
For orientation: EC50 means the concentration needed to bring the measured effect to its halfway point. Read a high EC50 as weaker potency. For the compound `CCCCCC(C)(C)c1ccc([C@@H]2CCC[C@@H](O)C2)cc1` (relative stereo), the inhibition constant Ki in assay [1] came out at 1030 nM; in assay [2], 215 nM. For the same compound, the Ratio Ki in assay [3] came to 4.8. Moreover, in assay [5], it took 39.6 nM to reach a half-maximal effect (EC50). In assay [6], this compound returned an Emax of 66%.
In the case of `CCCCCCCC(C)(C)c1ccc([C@H]2CCC[C@@H](O)C2)cc1` (relative stereo), the Ki turned out to be 786 nM in assay [1] and 672 nM in assay [2]. For the same compound, the Ratio Ki in assay [3] is 1.2.
In the case of `CCCCCCCCC(C)(C)c1ccc([C@H]2CCC[C@@H](O)C2)cc1` (relative stereo), the Ki is 1710 nM in assay [1] and 1120 nM in assay [2]. For the same compound, the Ratio Ki in assay [3] came to 1.5.
As to `CC(C)(C)c1ccc([C@@H]2CCC[C@@H](O)C2)cc1` (relative stereo), the Ki in assay [1] and in assay [2] was greater than 10000 nM each time.
Turning to `CCCCCC(C)(C)c1ccc([C@H]2CCC[C@@H](O)C2)cc1` (relative stereo), the Ki in assay [1] came out at 2110 nM; in assay [2], 460 nM. The Ratio Ki in assay [3] is 4.6.
For the compound `CCCCCCC(C)(C)c1ccc([C@H]2CCC[C@@H](O)C2)cc1` (relative stereo), the Ki in assay [1] is 2950 nM; in assay [2], 231 nM. For the same compound, in assay [3], the Ratio Ki came out at 13.
For `CCCCC(C)(C)c1ccc([C@H]2CCC[C@@H](O)C2)cc1` (relative stereo), in that order: greater than 10000 nM, 639 nM and greater than 16.
With `CC(C)(C)c1ccc([C@@H]2C[C@H](O)CC[C@H]2CCCO)cc1` (relative stereo), the Ki in assay [1] and in assay [2] was greater than 10000 nM each time.
Regarding `CCC(C)(C)c1ccc([C@@H]2C[C@H](O)CC[C@H]2CCCO)cc1` (relative stereo), the Ki is greater than 10000 nM in assay [1] and 1360 nM in assay [2]. In assay [3], the Ratio Ki is greater than 7.3.
For `CCCCC(C)(C)c1ccc([C@@H]2C[C@H](O)CC[C@H]2CCCO)cc1` (relative stereo) the same measures were 579 nM, 700 nM and 0.8.
For `CCCCCCCCC(C)(C)c1ccc([C@@H]2CCC[C@@H](O)C2)cc1` (relative stereo) the same measures were 749 nM, 1080 nM and 0.7.
For `CCC(C)(C)c1ccc([C@@H]2CCC[C@@H](O)C2)cc1` (relative stereo) the same measures were greater than 10000 nM, 3760 nM and greater than 2.7.
As to `CCCC(C)(C)c1ccc([C@H]2CCC[C@@H](O)C2)cc1` (relative stereo), the Ki in assay [1] was greater than 10000 nM; in assay [2] it was 2060 nM. Further, in assay [3], the Ratio Ki is greater than 4.9.
`CCCCCCC(C)(C)c1ccc([C@@H]2C[C@H](O)CC[C@H]2CCCO)cc1` (relative stereo): the figures for the Ki in assay [1] and in assay [2] were 547 nM and 238 nM, respectively. Further, the Ratio Ki in assay [3] stood at 2.3.
